{"source": "ChEMBL document CHEMBL4765392", "about": "“Development of coumarine derivatives as potent anti-filovirus entry inhibitors targeting viral glycoprotein” (Eur J Med Chem, 2020)", "key": {"[1]": {"test": "Inhibition of envelope glycoprotein in HIV pseudotyped Zaire Ebolavirus infected in human A549 cells assessed as reduction in virus entry measured after 48 hrs by luciferase reporter gene assay", "type": "cell-based", "conditions": "A549, 48 h", "how_it_was_run": "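A549 cells (5000/well, seeded 24 h prior) incubated 48 h with 3-fold serial compound dilutions premixed with HIV-backbone luciferase pseudovirions bearing EBOV GP. Entry quantified by luciferase signal, normalized to virus-alone cells. IC50 from logistic regression of dose-response curves.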"}, "[2]": {"test": "Cytotoxicity against human A549 cells assessed as reduction in cell viability by Celltiter-Glo assay", "type": "cell-based", "how_it_was_run": "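Low-passage A549 cells seeded at 5000/well 24 h ahead, then exposed for 48 h to 3-fold serial compound dilutions in fresh media without virus. Viability read by CellTiter-Glo luminescence and normalized to medium-only cells. CC50 from logistic regression fit of dose-response curves.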"}, "[3]": {"system": "envelope glycoprotein of Zaire Ebolavirus", "test": "Selectivity index, ratio of CC50 for human A549 cells to IC50 for inhibition of envelope glycoprotein in HIV pseudotyped Zaire Ebolavirus infected in human A549 cells assessed as reduction in virus entry", "type": "toxicity, cell-based", "conditions": "read-out: Ratio CC50/IC50", "how_it_was_run": "(§1)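 IC50 wells also got HIV luciferase pseudovirions bearing MARV GP or EBOV GP, read by luciferase. CC50 wells got fresh media, read by CellTiter-Glo. Both values come from logistic dose-response fits, and the index is CC50 divided by IC50.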"}, "[4]": {"system": "envelope glycoprotein of Marburgvirus", "test": "Selectivity index, ratio of CC50 for human A549 cells to IC50 for inhibition of envelope glycoprotein in HIV pseudotyped Marburgvirus infected in human A549 cells assessed as reduction in virus entry", "type": "toxicity, cell-based", "conditions": "read-out: Ratio CC50/IC50", "how_it_was_run": "as §1"}}, "data": [{"smiles": "Cc1c(Cc2ccccc2)c(=O)oc2cc(OCC(O)CNCc3ccccc3)ccc12", "note": "(configuration not stated)", "values": [{"measurement": "IC50", "setting": "[1]", "result": 1.3, "unit": "µM"}, {"measurement": "CC50", "setting": "[2]", "result": "> 100", "unit": "µM"}, {"measurement": "selectivity ratio", "setting": "[3]", "result": "> 75"}, {"measurement": "selectivity ratio", "setting": "[4]", "result": 45.5}]}, {"smiles": "Cc1c(Cc2ccccc2)c(=O)oc2cc(OCC(O)CNC3CCOCC3)ccc12", "note": "(configuration not stated)", "values": [{"measurement": "IC50", "setting": "[1]", "result": 2.2, "unit": "µM"}, {"measurement": "CC50", "setting": "[2]", "result": 38.2, "unit": "µM"}, {"measurement": "selectivity ratio", "setting": "[3]", "result": 17.4}, {"measurement": "selectivity ratio", "setting": "[4]", "result": 17.1}]}, {"smiles": "Cc1c(Cc2ccc(OC(F)(F)F)cc2)c(=O)oc2cc(OC[C@H](O)CN3CCC(C(N)=O)CC3)ccc12", "values": [{"measurement": "IC50", "setting": "[1]", "result": 0.9, "unit": "µM"}, {"measurement": "CC50", "setting": "[2]", "result": 52, "unit": "µM"}, {"measurement": "selectivity ratio", "setting": "[3]", "result": 55.7}, {"measurement": "selectivity ratio", "setting": "[4]", "result": 36.3}]}, {"smiles": "Cc1c(Cc2ccc(OC(F)(F)F)cc2)c(=O)oc2cc(OCC(O)CNc3nccs3)ccc12", "note": "(configuration not stated)", "values": [{"measurement": "IC50", "setting": "[1]", "result": 1.5, "unit": "µM"}, {"measurement": "CC50", "setting": "[2]", "result": 99, "unit": "µM"}, {"measurement": "selectivity ratio", "setting": "[3]", "result": 66}, {"measurement": "selectivity ratio", "setting": "[4]", "result": 82.5}]}, {"smiles": "Cc1c(Cc2ccc(-c3ccccc3)cc2)c(=O)oc2cc(OCC(O)CN3CCC(C(N)=O)CC3)ccc12", "note": "(configuration not stated)", "values": [{"measurement": "IC50", "setting": "[1]", "result": 0.7, "unit": "µM"}, {"measurement": "CC50", "setting": "[2]", "result": "> 100", "unit": "µM"}, {"measurement": "selectivity ratio", "setting": "[3]", "result": "> 143"}, {"measurement": "selectivity ratio", "setting": "[4]", "result": 111}]}, {"smiles": "Cc1c(Cc2ccccc2)c(=O)oc2cc(OCC(CN3CCC(C(N)=O)CC3)Oc3ccccc3F)ccc12", "note": "(configuration not stated)", "values": [{"measurement": "IC50", "setting": "[1]", "result": 22.5, "unit": "µM"}, {"measurement": "CC50", "setting": "[2]", "result": 79.6, "unit": "µM"}, {"measurement": "selectivity ratio", "setting": "[3]", "result": 3.5}, {"measurement": "selectivity ratio", "setting": "[4]", "result": 3.9}]}, {"smiles": "Cc1c(Cc2ccc(C(F)(F)F)cc2)c(=O)oc2cc(OCC(O)CN3CCC(C(N)=O)CC3)ccc12", "note": "(configuration not stated)", "values": [{"measurement": "IC50", "setting": "[1]", "result": 1.1, "unit": "µM"}, {"measurement": "CC50", "setting": "[2]", "result": 89.3, "unit": "µM"}, {"measurement": "selectivity ratio", "setting": "[3]", "result": 78.8}, {"measurement": "selectivity ratio", "setting": "[4]", "result": 83.7}]}, {"smiles": "Cc1c(Cc2ccc(-c3ccc(F)cc3)cc2)c(=O)oc2cc(OCC(O)CN3CCC(C(N)=O)CC3)ccc12", "note": "(configuration not stated)", "values": [{"measurement": "IC50", "setting": "[1]", "result": 1.5, "unit": "µM"}, {"measurement": "CC50", "setting": "[2]", "result": 19.3, "unit": "µM"}, {"measurement": "selectivity ratio", "setting": "[3]", "result": 13.1}, {"measurement": "selectivity ratio", "setting": "[4]", "result": 18.1}]}]}
